Calls of active or inactive are those of the source.
Assays:
[1] = target: Mast/stem cell growth factor receptor Kit (Homo sapiens) (UniProt P10721); assay: Binding affinity to wild-type human partial length autoinhibited KIT (Y545 to D952 residues) expressed in mammalian expression system assessed as remaining unbound target protein level at 1000 nM by Kinomescan method relative to control
[2] = Oral bioavailability in Sprague-Dawley rat at 20 mg/kg by LC-MS/MS analysis; assay type: ADME, organism-based; settings: in vivo
[3] = target: Bone morphogenetic protein receptor type-2 (Homo sapiens) (UniProt Q13873); assay: Binding affinity to wild-type human partial length BMPR2 (R179 to Q526 residues) expressed in mammalian expression system assessed as remaining unbound target protein level at 1000 nM by Kinomescan method relative to control
Method in brief: (§1)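 Profiled in a KINOMEscan binding panel with the inhibitor at a single concentration of 1 μM. Binding to each kinase was read out as percent of control, relative to a DMSO control. Strong binders were defined as those with a percent control value below 1.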

[4] = target: Non-receptor tyrosine-protein kinase TYK2 (Homo sapiens) (UniProt P29597); assay: Binding affinity to wild-type human partial length TYK2 JH2 pseudokinase domain (G556 to D888 residues) expressed in mammalian expression system assessed as remaining unbound target protein level at 1000 nM by Kinomescan method relative to control
Chain of Non-receptor tyrosine-protein kinase TYK2 (Homo sapiens) (P29597 whole entry, the tested form may be a part): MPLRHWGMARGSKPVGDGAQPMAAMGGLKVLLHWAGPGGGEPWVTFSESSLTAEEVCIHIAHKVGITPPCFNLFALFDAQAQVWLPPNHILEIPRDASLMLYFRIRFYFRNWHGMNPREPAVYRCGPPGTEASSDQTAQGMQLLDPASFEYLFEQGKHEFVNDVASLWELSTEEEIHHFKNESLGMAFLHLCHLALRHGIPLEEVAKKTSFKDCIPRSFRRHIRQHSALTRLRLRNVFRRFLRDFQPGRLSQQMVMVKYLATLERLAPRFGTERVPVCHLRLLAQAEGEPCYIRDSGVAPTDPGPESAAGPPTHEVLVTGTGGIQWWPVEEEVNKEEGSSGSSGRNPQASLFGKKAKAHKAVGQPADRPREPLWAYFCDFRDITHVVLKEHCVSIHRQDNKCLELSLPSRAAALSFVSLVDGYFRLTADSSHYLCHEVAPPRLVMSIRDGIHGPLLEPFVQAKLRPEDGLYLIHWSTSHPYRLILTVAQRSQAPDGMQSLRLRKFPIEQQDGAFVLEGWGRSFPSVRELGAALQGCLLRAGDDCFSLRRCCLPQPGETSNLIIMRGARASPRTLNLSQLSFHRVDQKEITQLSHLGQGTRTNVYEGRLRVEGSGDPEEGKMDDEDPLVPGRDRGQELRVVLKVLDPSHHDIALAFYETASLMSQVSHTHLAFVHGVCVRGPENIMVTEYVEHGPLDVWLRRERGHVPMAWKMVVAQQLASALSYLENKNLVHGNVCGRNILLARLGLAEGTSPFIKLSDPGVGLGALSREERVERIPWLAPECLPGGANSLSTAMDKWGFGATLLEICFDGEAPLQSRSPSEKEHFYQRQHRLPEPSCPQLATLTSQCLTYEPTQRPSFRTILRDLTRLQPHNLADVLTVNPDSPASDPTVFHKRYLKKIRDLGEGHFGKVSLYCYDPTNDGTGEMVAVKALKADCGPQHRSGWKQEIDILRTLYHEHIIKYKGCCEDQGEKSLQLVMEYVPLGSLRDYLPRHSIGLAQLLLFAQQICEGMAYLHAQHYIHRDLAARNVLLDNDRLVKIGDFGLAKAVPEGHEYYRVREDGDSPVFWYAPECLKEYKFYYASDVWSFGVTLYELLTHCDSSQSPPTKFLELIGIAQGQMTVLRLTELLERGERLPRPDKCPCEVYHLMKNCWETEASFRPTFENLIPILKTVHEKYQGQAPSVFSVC

[5] = target: Non-receptor tyrosine-protein kinase TYK2 (Homo sapiens) (UniProt P29597); assay: Binding affinity to wild-type human partial length TYK2 JH1 catalytic domain (V877 to C1187 residues) expressed in mammalian expression system assessed as remaining unbound target protein level at 1000 nM by Kinomescan method relative to control
[6] = target: Calcium/calmodulin-dependent protein kinase kinase 2 (Homo sapiens) (UniProt Q96RR4); assay: Binding affinity to wild-type human partial length CAMKK2 (D65 to V471 residues) expressed in bacterial expression system assessed as remaining unbound target protein level at 1000 nM by Kinomescan method relative to control; method in brief: as §1
Chain of Calcium/calmodulin-dependent protein kinase kinase 2 (Homo sapiens) (Q96RR4 2-588 limits assumed): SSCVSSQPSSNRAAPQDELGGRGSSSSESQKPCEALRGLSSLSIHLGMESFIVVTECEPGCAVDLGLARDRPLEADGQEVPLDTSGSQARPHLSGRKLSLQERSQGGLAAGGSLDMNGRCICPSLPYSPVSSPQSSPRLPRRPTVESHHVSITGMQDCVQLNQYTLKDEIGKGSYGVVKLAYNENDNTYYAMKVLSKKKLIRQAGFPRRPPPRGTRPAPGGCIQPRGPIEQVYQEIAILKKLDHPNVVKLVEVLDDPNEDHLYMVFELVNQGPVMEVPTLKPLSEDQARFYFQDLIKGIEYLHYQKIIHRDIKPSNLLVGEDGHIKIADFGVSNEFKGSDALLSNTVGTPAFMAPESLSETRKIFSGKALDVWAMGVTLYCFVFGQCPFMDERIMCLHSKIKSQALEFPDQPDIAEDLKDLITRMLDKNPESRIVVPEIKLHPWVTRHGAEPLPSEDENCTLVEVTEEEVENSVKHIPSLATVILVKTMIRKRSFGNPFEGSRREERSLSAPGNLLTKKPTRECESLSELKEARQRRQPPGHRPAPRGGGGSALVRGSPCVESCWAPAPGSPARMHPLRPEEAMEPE

[7] = target: Dual specificity mitogen-activated protein kinase kinase 5 (Homo sapiens) (UniProt Q13163); assay: Binding affinity to wild-type human partial length MEK5 (L98 to P448 residues) expressed in mammalian expression system assessed as remaining unbound target protein level at 1000 nM by Kinomescan method relative to control
Chain of Dual specificity mitogen-activated protein kinase kinase 5 (Homo sapiens) (Q13163 whole entry, the tested form may be a part): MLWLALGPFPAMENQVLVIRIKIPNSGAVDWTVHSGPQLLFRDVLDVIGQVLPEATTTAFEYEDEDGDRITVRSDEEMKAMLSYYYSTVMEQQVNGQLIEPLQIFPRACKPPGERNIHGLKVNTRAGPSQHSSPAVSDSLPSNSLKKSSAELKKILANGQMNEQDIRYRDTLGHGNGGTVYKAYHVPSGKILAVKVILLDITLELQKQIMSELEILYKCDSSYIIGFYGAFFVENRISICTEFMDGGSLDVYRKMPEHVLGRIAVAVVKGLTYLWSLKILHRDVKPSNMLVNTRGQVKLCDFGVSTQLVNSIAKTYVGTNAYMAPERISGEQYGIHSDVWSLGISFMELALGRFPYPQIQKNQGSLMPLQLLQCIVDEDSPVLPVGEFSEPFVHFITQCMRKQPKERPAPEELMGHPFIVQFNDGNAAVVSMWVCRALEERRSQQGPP
Method in brief: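 KINOMEscan binding panel of 468 kinases/mutants. Inhibitor was tested at a single concentration of 1 μM. Binding is reported as percent of control, defined relative to a DMSO control.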

[8] = Tmax in Sprague-Dawley rat at 20 mg/kg, po by LC-MS/MS analysis; assay type: ADME, organism-based; settings: in vivo
[9] = Half life in mouse at 10 mg/kg, po by LC-MS/MS analysis; assay type: ADME, organism-based; settings: in vivo
[10] = target: Serine/threonine-protein kinase OSR1 (Homo sapiens) (UniProt O95747); assay: Binding affinity to wild-type human full length OSR1 (M1 to S527 residues) expressed in mammalian expression system assessed as remaining unbound target protein level at 1000 nM by Kinomescan method relative to control
Method in brief: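 Single-point competition binding screen across a panel of 468 kinases and mutants, with the inhibitor at 1 μM. Binding is read out as percent of a DMSO control, and targets below 1 percent control were classed as strong binders.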

[11] = target: Inhibitor of nuclear factor kappa-B kinase subunit epsilon (Homo sapiens) (UniProt Q14164); assay: Binding affinity to wild-type human full length IKK-epsilon (M1 to V716 residues) expressed in mammalian expression system assessed as remaining unbound target protein level at 1000 nM by Kinomescan method relative to control
Method in brief: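 KINOMEscan competition binding profile across a panel of 468 kinases and mutants, with the inhibitor tested at a single concentration of 1 μM. Binding is reported as percent of control, meaning signal relative to a DMSO control.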

[12] = target: Cyclin-dependent kinase 7 (Homo sapiens) (UniProt P50613); assay: Inhibition of CDK7 in human HL60 cells assessed as decrease in RNA polymerase 2 phosphorylation at Ser 5 residues up to 3 uM after 2 hrs by immunoblotting analysis; assay type: cell-based
[13] = target: Ephrin type-A receptor 6 (Homo sapiens) (UniProt Q9UF33); assay: Binding affinity to wild-type human partial length EPHA6 (Y700 to E1046 residues) expressed in bacterial expression system assessed as remaining unbound target protein level at 1000 nM by Kinomescan method relative to control
[14] = MRT (0 to t) in beagle dog at 10 mg/kg, po by LC-MS/MS analysis; assay type: ADME, organism-based, Canis lupus familiaris; settings: in vivo
[15] = target: Serine/threonine-protein kinase Nek9 (Homo sapiens) (UniProt Q8TD19); assay: Binding affinity to wild-type human partial length NEK9 (P32 to R328 residues) expressed in bacterial expression system assessed as remaining unbound target protein level at 1000 nM by Kinomescan method relative to control
[16] = target: Cyclin-dependent kinase 8 (Homo sapiens) (UniProt P49336); assay: Binding affinity to wild-type human partial length CDK8 (M1 to T360 residues) expressed in bacterial expression system assessed as remaining unbound target protein level at 1000 nM by Kinomescan method relative to control
[17] = system: Epidermal growth factor receptor (Homo sapiens), P00533 [UNDEFINED MUTATION]; assay: Binding affinity to human partial length EGFR L747-S752del/P753S mutant expressed in bacterial expression system assessed as remaining unbound target protein level at 1000 nM by Kinomescan method relative to control
Method in brief: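 KINOMEscan competition-binding profiling across the panel of 468 kinases and mutants, with inhibitor tested at 1 μM. Binding is expressed as percent of control, with DMSO as the reference control.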

[18] = target: Mitogen-activated protein kinase 14 (Homo sapiens) (UniProt Q16539); assay: Binding affinity to wild-type human full length p38-alpha (M1 to S360 residues) expressed in bacterial expression system assessed as remaining unbound target protein level at 1000 nM by Kinomescan method relative to control; method in brief: as §1
Chain of Mitogen-activated protein kinase 14 (Homo sapiens) (Q16539 whole entry, the tested form may be a part): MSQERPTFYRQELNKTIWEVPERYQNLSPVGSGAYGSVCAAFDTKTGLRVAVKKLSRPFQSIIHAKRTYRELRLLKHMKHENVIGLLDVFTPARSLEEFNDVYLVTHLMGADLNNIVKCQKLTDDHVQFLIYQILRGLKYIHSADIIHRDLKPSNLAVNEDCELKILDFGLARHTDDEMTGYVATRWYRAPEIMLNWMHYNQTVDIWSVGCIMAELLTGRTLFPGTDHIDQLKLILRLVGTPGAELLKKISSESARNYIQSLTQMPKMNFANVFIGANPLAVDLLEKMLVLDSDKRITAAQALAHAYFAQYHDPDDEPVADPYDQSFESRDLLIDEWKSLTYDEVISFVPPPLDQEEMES

[19] = target: Ephrin type-A receptor 8 (Homo sapiens) (UniProt P29322); assay: Binding affinity to wild-type human partial length EPHA8 (Q608 to C920 residues) expressed in bacterial expression system assessed as remaining unbound target protein level at 1000 nM by Kinomescan method relative to control
Chain of Ephrin type-A receptor 8 (Homo sapiens) (P29322 whole entry, the tested form may be a part): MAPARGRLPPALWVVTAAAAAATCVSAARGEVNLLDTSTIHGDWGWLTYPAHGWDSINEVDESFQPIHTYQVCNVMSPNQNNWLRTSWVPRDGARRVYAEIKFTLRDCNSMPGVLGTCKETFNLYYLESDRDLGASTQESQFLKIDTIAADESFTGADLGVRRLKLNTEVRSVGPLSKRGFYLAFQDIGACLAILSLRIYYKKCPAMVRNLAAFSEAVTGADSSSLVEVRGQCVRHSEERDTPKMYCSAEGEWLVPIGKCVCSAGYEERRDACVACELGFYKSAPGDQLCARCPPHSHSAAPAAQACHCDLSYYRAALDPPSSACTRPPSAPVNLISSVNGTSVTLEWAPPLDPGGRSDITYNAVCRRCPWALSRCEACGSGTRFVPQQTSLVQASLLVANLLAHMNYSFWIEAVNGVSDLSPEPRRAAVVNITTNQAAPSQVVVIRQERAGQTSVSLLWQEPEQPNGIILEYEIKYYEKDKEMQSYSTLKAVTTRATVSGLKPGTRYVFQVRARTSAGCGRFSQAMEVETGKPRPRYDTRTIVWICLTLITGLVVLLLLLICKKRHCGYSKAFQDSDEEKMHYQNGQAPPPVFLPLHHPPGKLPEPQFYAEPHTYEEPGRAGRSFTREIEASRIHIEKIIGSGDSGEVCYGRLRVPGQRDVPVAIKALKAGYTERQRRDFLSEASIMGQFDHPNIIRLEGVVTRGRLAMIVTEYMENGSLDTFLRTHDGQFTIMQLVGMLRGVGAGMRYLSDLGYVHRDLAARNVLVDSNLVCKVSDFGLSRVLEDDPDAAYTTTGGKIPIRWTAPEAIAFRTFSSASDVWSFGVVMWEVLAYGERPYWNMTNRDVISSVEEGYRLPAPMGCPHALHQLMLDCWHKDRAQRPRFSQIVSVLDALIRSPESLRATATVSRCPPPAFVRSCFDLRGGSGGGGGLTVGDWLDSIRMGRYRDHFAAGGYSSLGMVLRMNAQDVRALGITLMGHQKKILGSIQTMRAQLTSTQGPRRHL

[20] = target: Cyclin-Y/Cyclin-dependent kinase 16 (Homo sapiens, UniProt Q00536); assay: Inhibition of recombinant GST-tagged inactive state of human CDK16 (108 to end residues)/cyclin Y (2 to end residues); assay type: protein-complex assay
Homo sapiens = species on record: Homo sapiens; assay: Induction of apoptosis in human MEC1 cells assessed as decrease in MCL-1 level after 2 hrs by immunoblotting analysis; assay type: functional, cell-based
[21] = target: Vascular endothelial growth factor receptor 3 (Homo sapiens) (UniProt P35916); assay: Binding affinity to wild-type human partial length FLT4 (E821 to E1196 residues) expressed in bacterial expression system assessed as remaining unbound target protein level at 1000 nM by Kinomescan method relative to control
Chain of Vascular endothelial growth factor receptor 3 (Homo sapiens) (P35916 whole entry, the tested form may be a part): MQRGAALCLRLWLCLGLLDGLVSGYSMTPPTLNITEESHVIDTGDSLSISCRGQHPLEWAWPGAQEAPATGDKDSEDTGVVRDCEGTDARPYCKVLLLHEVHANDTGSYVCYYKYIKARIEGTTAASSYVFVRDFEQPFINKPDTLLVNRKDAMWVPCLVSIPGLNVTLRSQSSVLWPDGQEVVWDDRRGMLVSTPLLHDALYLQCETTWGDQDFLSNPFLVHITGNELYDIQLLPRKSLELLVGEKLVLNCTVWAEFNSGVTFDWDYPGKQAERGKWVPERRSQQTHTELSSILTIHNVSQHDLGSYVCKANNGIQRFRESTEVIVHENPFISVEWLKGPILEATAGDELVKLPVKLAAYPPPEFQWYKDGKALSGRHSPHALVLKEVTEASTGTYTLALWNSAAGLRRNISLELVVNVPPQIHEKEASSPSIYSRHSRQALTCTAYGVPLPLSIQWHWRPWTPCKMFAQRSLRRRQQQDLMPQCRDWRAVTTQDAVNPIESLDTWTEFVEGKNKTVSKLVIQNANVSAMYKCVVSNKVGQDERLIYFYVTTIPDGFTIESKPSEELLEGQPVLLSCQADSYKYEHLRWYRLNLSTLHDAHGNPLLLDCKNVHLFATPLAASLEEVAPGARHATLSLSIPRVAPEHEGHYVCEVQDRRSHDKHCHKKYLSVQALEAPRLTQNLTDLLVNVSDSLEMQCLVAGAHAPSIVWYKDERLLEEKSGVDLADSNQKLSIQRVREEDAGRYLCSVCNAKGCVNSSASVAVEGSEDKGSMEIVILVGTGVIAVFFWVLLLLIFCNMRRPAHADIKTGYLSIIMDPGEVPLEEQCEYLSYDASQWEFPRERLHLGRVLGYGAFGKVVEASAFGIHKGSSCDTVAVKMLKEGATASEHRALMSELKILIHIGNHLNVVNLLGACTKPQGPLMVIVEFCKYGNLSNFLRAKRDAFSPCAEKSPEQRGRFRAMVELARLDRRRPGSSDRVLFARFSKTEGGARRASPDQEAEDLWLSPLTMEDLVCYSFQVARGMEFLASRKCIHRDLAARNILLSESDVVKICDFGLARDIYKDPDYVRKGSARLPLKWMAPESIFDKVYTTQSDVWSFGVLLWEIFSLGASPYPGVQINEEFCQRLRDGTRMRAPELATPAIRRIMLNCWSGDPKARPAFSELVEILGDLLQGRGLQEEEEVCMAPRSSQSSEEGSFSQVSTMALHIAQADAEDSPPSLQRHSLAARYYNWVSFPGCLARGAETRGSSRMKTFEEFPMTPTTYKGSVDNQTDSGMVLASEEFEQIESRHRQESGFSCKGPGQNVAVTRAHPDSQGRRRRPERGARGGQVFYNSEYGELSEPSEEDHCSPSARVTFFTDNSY

[22] = target: Focal adhesion kinase 1 (Homo sapiens) (UniProt Q05397); assay: Binding affinity to wild-type human partial length FAK (D402 to R696 residues) expressed in bacterial expression system assessed as remaining unbound target protein level at 1000 nM by Kinomescan method relative to control

COCCN[C@H]1CC[C@H](Nc2cc(-c3csc(NCC4(C#N)CCOCC4)n3)c(Cl)cn2)CC1
Activity [1]: 94%
bioavailability [2]: 45.1%
Activity [3]: 100%
Activity [4]: 100%
Activity [5]: 90%
Activity [6]: 100%
Activity [7]: 81%
Tmax [8]: 3.33 h
half-life [9]: 1.55 h
Activity [10]: 100%
Activity [11]: 99%
inhibition [12]: inactive
Activity [13]: 100%
MRT last [14]: 3.59 h
Activity [15]: 89%
Activity [16]: 100%
Activity [17]: 79%
Activity [18]: 98%
Activity [19]: 92%
IC50 [20]: 292 nM
Activity (Homo sapiens): Dose-dependent effect
Activity [21]: 88%
Activity [22]: 84%

From ChEMBL document CHEMBL4261600 (Eur J Med Chem, 2018)
